Measured values from ChEMBL document CHEMBL3526048, “In vitro metabolism of rivoglitazone, a novel peroxisome proliferator-activated receptor γ agonist, in rat, monkey, and human liver microsomes and freshly isolated hepatocytes” (Drug Metab Dispos, 2011).

Columns and labels:
[1] = Drug metabolism in cynomolgus monkey liver microsomes assessed as formation of 2-mercapto-3-(4-((6-methoxy-1-methyl-1H-benzo[d]imidazol-2-yl)methoxy)phenyl)propanamide at 20 uM after 2 hrs by radio-HPLC/LC-MS/MS analysis in presence of NADPH-generating system and NADPH-generating system/SAM; type: ADME, Macaca fascicularis
[2] = Drug metabolism in po dosed monkey liver microsomes assessed as formation of 5-(4-((6-methoxy-1H-benzo[d]imidazol-2-yl)methoxy)benzyl)thiazolidine-2,4-dione; type: ADME, Macaca mulatta; settings: rhesus monkey
[3] = Drug metabolism in human hepatocytes assessed as formation of 5-(4-((6-methoxy-1H-benzo[d]imidazol-2-yl)methoxy)benzyl)thiazolidine-2,4-dione at 30 uM after 3 hrs by radio-HPLC/LC-MS/MS analysis in presence of NADPH-generating system and NADPH-generating system/SAM; type: ADME, cell-based, Hepatocyte
Liver microsome = test: Drug metabolism in human liver microsomes assessed as formation of 5-(4-((6-methoxy-1H-benzo[d]imidazol-2-yl)methoxy)benzyl)thiazolidine-2,4-dione at 20 uM after 2 hrs by radio-HPLC/LC-MS/MS analysis in presence of NADPH-generating system and NADPH-generating system/SAM; type: ADME
[4] = biological target: T1, UDP-glucuronosyltransferase 2B7 (Homo sapiens, UniProt P16662); test: Activity of human UGT2B7 expressed in microsomes isolated from baculovirus infected insect cell assessed as enzyme-mediated 5-(4-((6-hydroxy-1-methyl-1H-benzo[d]imidazol-2-yl)methoxy)benzyl)thiazolidine-2,4-dione formation at 20 uM after 4 hrs by radio-HPLC/LC-MS/MS analysis in presence of NADPH-generating system/SAM; type: ADME
T1 sequence (P16662 whole entry): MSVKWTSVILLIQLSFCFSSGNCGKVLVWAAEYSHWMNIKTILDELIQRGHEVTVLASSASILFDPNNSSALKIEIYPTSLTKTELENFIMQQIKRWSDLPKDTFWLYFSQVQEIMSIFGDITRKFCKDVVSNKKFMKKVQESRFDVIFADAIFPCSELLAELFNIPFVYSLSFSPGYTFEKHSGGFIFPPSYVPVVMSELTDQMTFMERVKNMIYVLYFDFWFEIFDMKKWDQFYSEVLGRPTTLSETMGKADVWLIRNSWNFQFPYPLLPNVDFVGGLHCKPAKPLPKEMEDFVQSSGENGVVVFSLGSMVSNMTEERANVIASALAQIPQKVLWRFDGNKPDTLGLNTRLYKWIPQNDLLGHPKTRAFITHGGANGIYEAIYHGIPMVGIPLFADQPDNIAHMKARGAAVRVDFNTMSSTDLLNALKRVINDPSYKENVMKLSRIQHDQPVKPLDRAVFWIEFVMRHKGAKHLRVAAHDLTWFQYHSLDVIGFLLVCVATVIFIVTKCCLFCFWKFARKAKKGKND

[5] = biological target: T2, UDP-glucuronosyltransferase 1A6 (Homo sapiens, UniProt P19224); test: Activity of human UGT1A6 expressed in microsomes isolated from baculovirus infected insect cell assessed as enzyme-mediated (2S,3S,4S,5R,6R)-3,4,5-trihydroxy-6-(5-(4-((6-methoxy-1-methyl-1H-benzo[d]imidazol-2-yl)methoxy)benzyl)-2,4-dioxothiazolidin-3-yl)tetrahydro-2H-pyran-2-carboxylic acid formation at 20 uM after 4 hrs by radio-HPLC/LC-MS/MS analysis in presence of UDPGA; type: ADME
T2 sequence (P19224 whole entry): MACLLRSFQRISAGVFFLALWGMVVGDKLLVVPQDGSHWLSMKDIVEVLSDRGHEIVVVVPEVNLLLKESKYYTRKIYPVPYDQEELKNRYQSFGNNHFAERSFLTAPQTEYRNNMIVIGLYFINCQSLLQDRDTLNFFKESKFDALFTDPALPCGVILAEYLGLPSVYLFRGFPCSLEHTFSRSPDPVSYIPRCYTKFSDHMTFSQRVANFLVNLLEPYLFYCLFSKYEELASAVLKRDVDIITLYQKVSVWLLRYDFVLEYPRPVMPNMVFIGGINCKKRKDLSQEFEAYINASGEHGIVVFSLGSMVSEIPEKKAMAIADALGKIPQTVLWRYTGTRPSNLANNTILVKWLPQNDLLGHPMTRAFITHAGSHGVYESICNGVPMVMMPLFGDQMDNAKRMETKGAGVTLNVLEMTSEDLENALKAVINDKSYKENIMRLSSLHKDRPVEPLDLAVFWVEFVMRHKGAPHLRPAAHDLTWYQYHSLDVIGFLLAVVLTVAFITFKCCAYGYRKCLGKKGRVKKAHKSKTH

Cytochrome P450 2C9 = Cytochrome P450 2C9 (Homo sapiens, UniProt P11712); test: Activity of human CYP2C9 expressed in microsomes isolated from baculovirus infected insect cell assessed as enzyme-mediated 2-hydroxy-3-(4-((6-methoxy-1-methyl-1H-benzo[d]imidazol-2-yl)methoxy)phenyl)propanamide formation at 20 uM after 2 hrs by radio-HPLC/LC-MS/MS analysis in presence of NADPH-generating system and NADPH-generating system/SAM; type: ADME
Sequence of Cytochrome P450 2C9 (P11712 whole entry): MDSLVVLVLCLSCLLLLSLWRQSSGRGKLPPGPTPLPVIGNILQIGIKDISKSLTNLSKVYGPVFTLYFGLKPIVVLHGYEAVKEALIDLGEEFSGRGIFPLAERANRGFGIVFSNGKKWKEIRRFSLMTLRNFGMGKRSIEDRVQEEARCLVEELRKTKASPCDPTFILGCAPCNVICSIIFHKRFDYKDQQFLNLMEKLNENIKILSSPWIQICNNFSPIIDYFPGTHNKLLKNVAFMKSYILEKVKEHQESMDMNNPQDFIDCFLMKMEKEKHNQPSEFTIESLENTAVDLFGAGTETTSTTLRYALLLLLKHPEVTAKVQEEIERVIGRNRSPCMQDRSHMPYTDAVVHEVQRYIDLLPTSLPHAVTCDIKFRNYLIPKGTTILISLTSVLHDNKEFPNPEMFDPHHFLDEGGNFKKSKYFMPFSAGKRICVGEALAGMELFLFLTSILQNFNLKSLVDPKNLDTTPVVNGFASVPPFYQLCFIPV

[6] = Drug metabolism in monkey hepatocytes assessed as formation of 3-(4-((6-methoxy-1-methyl-1H-benzo[d]imidazol-2-yl)methoxy)phenyl)-2-(methylthio)propanoic acid at 30 uM after 3 hrs by radio-HPLC/LC-MS/MS analysis in presence of NADPH-generating system/SAM and UDPGA/SAM; settings: cynomolgus monkey
Cytochrome P450 2C8 = biological target: T3, Cytochrome P450 2C8 (Homo sapiens, UniProt P10632); test: Activity of human CYP2C8 expressed in microsomes isolated from baculovirus infected insect cell assessed as enzyme-mediated compound formation treated with [14C]-rivoglitazone at 20 uM after 2 hrs by radio-HPLC/LC-MS/MS analysis in presence of NADPH-generating system; type: ADME
T3 sequence (P10632 whole entry): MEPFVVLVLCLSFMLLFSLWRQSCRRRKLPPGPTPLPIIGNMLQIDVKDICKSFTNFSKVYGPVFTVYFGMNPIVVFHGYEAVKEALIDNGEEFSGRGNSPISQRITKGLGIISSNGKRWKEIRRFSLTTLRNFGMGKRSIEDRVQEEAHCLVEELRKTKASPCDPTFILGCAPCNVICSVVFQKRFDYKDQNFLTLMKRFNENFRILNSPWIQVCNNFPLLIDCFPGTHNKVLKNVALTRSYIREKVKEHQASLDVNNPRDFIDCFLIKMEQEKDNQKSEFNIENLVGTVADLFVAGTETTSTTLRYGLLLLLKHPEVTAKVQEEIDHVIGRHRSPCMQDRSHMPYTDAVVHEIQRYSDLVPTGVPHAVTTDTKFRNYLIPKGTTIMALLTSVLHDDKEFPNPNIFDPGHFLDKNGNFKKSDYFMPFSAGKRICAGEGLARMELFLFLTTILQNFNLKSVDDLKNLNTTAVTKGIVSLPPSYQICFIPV
Method in brief: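 Baculovirus/insect-cell microsomes expressing single human CYPs, 1 mg/ml protein, with 50 mM potassium phosphate (pH 7.4) or 100 mM Tris-HCl (pH 7.5). NADPH-generating system: 2 mM NADP⁺, 20 mM glucose 6-phosphate, 2 units/ml G6PDH, 10 mM MgCl₂. [¹⁴C]rivoglitazone at 20 μM, 2 h at 37°C with shaking. Control used insect-cell control supersomes. Stopped with acetonitrile; supernatant concentrated under nitrogen; metabolites analysed by radio-HPLC, LC-MS and LC-MS/MS.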

[7] = system: Hepatocyte (Macaca fascicularis); test: Drug level in monkey hepatocytes treated with [14C]-rivoglitazone at 30 uM after 3 hrs by radio-HPLC/LC-MS/MS analysis in presence of UDPGA, UDPGA/SAM and NADPH-generating system; settings: cynomolgus monkey

| Drug metabolism [1] | Drug metabolism [2] | Drug metabolism [3] | Drug metabolism (Liver microsome) | Drug metabolism [4] | Drug metabolism [5] | Drug metabolism (Cytochrome P450 2C9) | Drug metabolism [6] | Drug metabolism (Cytochrome P450 2C8) | Drug metabolism [7] | SMILES |
| --- | --- | --- | --- | --- | --- | --- | --- | --- | --- | --- |
| metabolite_detected | metabolite_detected | metabolite_detected | metabolite_detected | metabolite_not_detected | metabolite_not_detected | metabolite_detected | metabolite_not_detected | – | – | COc1ccc2nc(COc3ccc(C[14CH]4SC(=O)NC4=O)cc3)n(C)c2c1.Cl (racemic) |
| – | – | – | – | – | – | – | – | metabolite_detected | metabolite_not_detected | COc1ccc2nc(COc3ccc(CC(S)C(=O)O)cc3)n(C)c2c1 (stereo not given) |
